Starred links: 1 amine or outer side, 2 acyl side, 3 side chain; linkers in the order of their positions; H or OH if unused. Positions of bridges follow the written chain, without caps; N, C: chain ends. Non-standard residues stand in square brackets, D forms with d. Residues, ends and D or L forms follow the SMILES beside them. X1 = O=C(CC1(S[*:2])CCCCC1)[*:1]; Orn = NCCC[C@H](N)C(=O)O
Tests used:
[1] = system: Rattus norvegicus; assay: (§1) Antivasopressor activity in vivo in phenoxybenzamine pre-treated rats.; format: functional
How it was run: (§2)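 Rats pretreated with phenoxybenzamine, under urethane anesthesia; antagonist given iv; agonist USP Posterior Pituitary Reference Standard; read-out is pressor response. Effective dose (nmol/kg) is the dose that cuts the response to 2X units of agonist to that of 1X unit, interpolated semilogarithmically from bracketing doses. pA2 assumes a 67 mL/kg distribution volume. SEM is given where there are ≥4 independent estimates.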

[2] = system: Rattus norvegicus; assay: In vivo inhibition of estrogen induced changes in interuterine pressure in rats.; format: functional
How it was run: (§3)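 Rats pretreated with estrogen, under urethane anesthesia; antagonist given iv; read-out is change in integrated intrauterine pressure; agonist synthetic oxytocin. Effective dose (nmol/kg) is the dose that cuts the response to 2X units of agonist to the response to 1X unit, interpolated on a semilog scale from doses above and below it. pA2 is derived assuming a 67 mL/kg distribution volume.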

[3] = system: Rattus norvegicus; assay: Antidiuretic activity in rats as intravenous dose required for reduction of 2x agonist response to equal 1x effect in estrogen pretreated rats; format: functional, Urine
[4] = system: Rattus norvegicus; assay: Antidiuretic activity in rats as intravenous dose required for reduction of 2x agonist response to equal 1x effect in estrogen pretreated rats; Weak partial agonist/antagonist; format: functional; settings: Urine
[5] = system: Rattus norvegicus; assay: (§4) In vivo antidiuretic activity as intravenous antagonist dose in estrogen pretreated rats; Weak partial agonist/antagonist; format: functional, organism-based; settings: Urine
[6] = system: Rattus norvegicus; assay: Antidiuretic activity in rats as intravenous dose required for reduction of 2x agonist response to equal 1x effect in hydrated rats under ethanol anesthesia; Weak partial agonist/antagonist
[7] = species: Rattus norvegicus; assay: Antidiuretic activity in rat; format: functional, Urine
[8] = system: Rattus norvegicus; assay: Antidiuretic activity in rats as intravenous dose required for reduction of 2x agonist response to equal 1x effect in estrogen pretreated rats; weak partial agonist/antagonist; format: functional, Urine
[9] = system: Rattus norvegicus; assay: as §4; format: functional, Urine
[10] = system: Rattus norvegicus; assay: In vivo antidiuretic activity as intravenous antagonist dose in estrogen pretreated rats; format: functional, Urine
[11] = system: Rattus norvegicus; assay: as §1; format: functional, organism-based; settings: read-out: pA2 (converted); how it was run: as §2
[12] = system: Rattus norvegicus; assay: Antioxytocic potencies (change in interuterine pressure) in vivo in estrogen pre-treated rats.; format: functional, organism-based; settings: read-out: pA2 (converted); how it was run: as §3
[13] = system: Rattus norvegicus; assay: Antiantidiuretic activity in vivo in hydrated rats under ethanol anaesthesia.; format: functional, organism-based; settings: Urine, read-out: pA2 (converted)
How it was run: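 Hydrated rats under ethanol anaesthesia; antagonist given iv against the USP Posterior Pituitary Reference Standard as agonist. Effective dose (nmol/kg) is the dose that cuts the response to 2x units of agonist to equal the response to 1x unit. It is estimated by interpolation on a semilog scale between doses above and below it. pA2 assumes a volume of distribution of 67 mL/kg. Where SEM is given, n ≥4 estimates.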

[14] = species: Rattus norvegicus; assay: Antioxytoxic activity in vitro in isolated uteri from estrogen pretreated rats suspended in Mg supplemented Dyke-Hastings solution.; format: functional; settings: read-out: pA2 (converted)
How it was run: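 Isolated rat uterus in bath medium with Mg2+; agonist USP Posterior Pituitary Reference Standard. pA2 is the −log of the effective molar antagonist concentration that reduces the response to a dose of agonist to the response to half that dose. It is interpolated semilogarithmically from concentrations above and below it. SEM is given where there are ≥4 independent estimates.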

[15] = species: Rattus norvegicus; assay: Antioxytoxic activity in vitro in isolated uteri from estrogen pretreated rats suspended in Mg-free Dyke-Hastings solution.; settings: read-out: pA2 (converted)
[16] = species: Rattus norvegicus; assay: Antidiuretic activity in rats; format: functional, Urine

| Compound | ED [1] [nM/kg] | ED [2] [nM/kg] | ED [3] [nM/kg] | further results |
| --- | --- | --- | --- | --- |
| CC[C@H](C)[C@@H]1NC(=O)[C@@H](Cc2ccccc2)NC(=O)CC2(CCCCC2)SSC[C@@H](C(=O)N2CCC[C@H]2C(=O)N[C@@H](CCCN=C(N)N)C(=O)NCC(N)=O)NC(=O)[C@H](CC(N)=O)NC(=O)[C@H](C(C)C)NC1=O | 17 | 2.5 | 45 |  |
| CC[C@H](C)[C@@H]1NC(=O)[C@@H](Cc2ccc(OC)cc2)NC(=O)CC2(CCCCC2)SSC[C@@H](C(=O)N2CCC[C@H]2C(=O)N[C@@H](CCCN=C(N)N)C(=O)NCC(N)=O)NC(=O)[C@H](CC(N)=O)NC(=O)[C@H](C(C)C)NC1=O | 1.1 | 2.4 | 9.4 |  |
| CCOc1ccc(C[C@H]2NC(=O)CC3(CCCCC3)SSC[C@@H](C(=O)N3CCC[C@H]3C(=O)N[C@@H](CCCNC(N)=O)C(=O)NCC(N)=O)NC(=O)[C@H](CC(N)=O)NC(=O)[C@H](C(C)C)NC(=O)[C@H](Cc3ccccc3)NC2=O)cc1 | 0.81 | 1.8 | 23 |  |
| COc1ccc(C[C@H]2NC(=O)CC3(CCCCC3)SSC[C@@H](C(=O)N3CCC[C@H]3C(=O)N[C@@H](CCCN=C(N)N)C(=O)NCC(N)=O)NC(=O)[C@H](CC(N)=O)NC(=O)[C@H](CCC(N)=O)NC(=O)[C@H](Cc3ccccc3)NC2=O)cc1 | 0.36 | 1.3 | 7.3 |  |
| COc1ccc(C[C@H]2NC(=O)CC3(CCCCC3)SSC[C@@H](C(=O)N3CCC[C@H]3C(=O)N[C@@H](CCCN=C(N)N)C(=O)NCC(N)=O)NC(=O)[C@H](CC(N)=O)NC(=O)[C@H](C(C)C)NC(=O)[C@H](Cc3ccccc3)NC2=O)cc1 | 0.23 | 1.9 | 1.2 |  |
| COc1ccc(C[C@H]2NC(=O)CC3(CCCCC3)SSC[C@@H](C(=O)N3CC=C[C@H]3C(=O)N[C@@H](CCCN=C(N)N)C(=O)NCC(N)=O)NC(=O)[C@H](CC(N)=O)NC(=O)[C@H](C(C)C)NC(=O)[C@H](Cc3ccccc3)NC2=O)cc1 | 0.55 | 1.17 | 1.7 |  |
| COc1ccc(C[C@@H]2NC(=O)CC3(CCCCC3)SSC[C@@H](C(=O)N3CCC[C@H]3C(=O)N[C@@H](CCCN=C(N)N)C(=O)NCC(N)=O)NC(=O)[C@H](CC(N)=O)NC(=O)[C@H](C(C)C)NC(=O)[C@H](Cc3ccccc3)NC2=O)cc1 | 0.29 | 8 | 3.1 |  |
| CC[C@H](C)[C@H]1NC(=O)[C@@H](Cc2ccc(OC)cc2)NC(=O)CC2(CCCCC2)SSC[C@H](C(=O)N2CCC[C@H]2C(=O)N[C@@H](CCCN)C(=O)N[C@H](C)C(N)=O)NC(=O)[C@@H](CC(N)=O)NC(=O)[C@H]([C@H](C)O)NC1=O |  |  |  | ED [4]: Partial agonist |
| CC[C@H](C)[C@H]1NC(=O)[C@@H](Cc2ccc(OC)cc2)NC(=O)CC2(CCCCC2)SSC[C@H](C(=O)N2CCC[C@H]2C(=O)N[C@@H](CCCN)C(=O)N[C@H](CCCN=C(N)N)C(N)=O)NC(=O)[C@@H](CC(N)=O)NC(=O)[C@H]([C@H](C)O)NC1=O |  |  |  | Activity [5]: Partial agonist |
| CC[C@H](C)[C@@H]1NC(=O)[C@H](Cc2ccc(OC)cc2)NC(=O)CC2(CCCCC2)SSC[C@@H](C(=O)N2CCC[C@H]2C(=O)N[C@@H](CCCN)C(=O)NCC(N)=O)NC(=O)[C@H](CC(N)=O)NC(=O)[C@H](CCC(N)=O)NC1=O (Y(Me)IQNCP[Orn]G-NH2; linker N-5 via X1) | 0.8 | 4.2 | 0.01 |  |
| CC[C@H](C)[C@@H]1NC(=O)[C@H](Cc2ccc(OC)cc2)NC(=O)CC2(CCCCC2)SSC[C@@H](C(=O)N2CCC[C@H]2C(=O)N[C@@H](CCCN)C(N)=O)NC(=O)[C@H](CC(N)=O)NC(=O)[C@H]([C@@H](C)O)NC1=O (Y(Me)ITNCP[Orn]-NH2; linker N-5 via X1) | 7.3 | 1.7 |  | ED [6]: ~100 nM/kg |
| CC[C@H](C)[C@@H]1NC(=O)[C@H](Cc2ccc(OC)cc2)NC(=O)CC2(CCCCC2)SSC[C@@H](C(=O)N2CCC[C@H]2C(=O)N[C@@H](CCCN)C(=O)O)NC(=O)[C@H](CC(N)=O)NC(=O)[C@H]([C@@H](C)O)NC1=O (Y(Me)ITNCP[Orn]-OH; linker N-5 via X1) | 23 | 1.3 |  | ED [6]: ~300 nM/kg |
| CC[C@H](C)[C@@H]1NC(=O)[C@H](Cc2ccc(OC)cc2)NC(=O)CC2(CCCCC2)SSC[C@@H](C(=O)N2CCC[C@H]2C(=O)N[C@@H](CCCN)C(=O)NCC(N)=O)NC(=O)[C@H](CC(N)=O)NC(=O)[C@H]([C@@H](C)O)NC1=O (Y(Me)ITNCP[Orn]G-NH2; linker N-5 via X1) | 9.9 | 2 |  | Activity [7]: 0.01 mg; ED [8]: ~330 nM/kg |
| CC[C@H](C)[C@@H]1NC(=O)[C@H](Cc2ccc(OC)cc2)NC(=O)CC2(CCCCC2)SSC[C@@H](C(=O)N2CCC[C@H]2C(=O)N[C@@H](CCCN)C(=O)N[C@@H](CC(C)C)C(N)=O)NC(=O)[C@H](CC(N)=O)NC(=O)[C@H]([C@@H](C)O)NC1=O (Y(Me)ITNCP[Orn]L-NH2; linker N-5 via X1) | 27 | 1.8 |  | Activity [9]: 0.029 mg |
| CC[C@H](C)[C@@H]1NC(=O)[C@H](Cc2ccc(OC)cc2)NC(=O)CC2(CCCCC2)SSC[C@@H](C(=O)N2CCC[C@H]2C(=O)N[C@@H](CCCN)C(=O)N[C@@H](Cc2ccc(O)cc2)C(N)=O)NC(=O)[C@H](CC(N)=O)NC(=O)[C@H]([C@@H](C)O)NC1=O (Y(Me)ITNCP[Orn]Y-NH2; linker N-5 via X1) | 6.6 | 1 |  | Activity [10]: 0.015 mg |
| CCOc1ccc(C[C@H]2NC(=O)CC3(CCCCC3)SSC[C@@H](C(=O)N3CCC[C@H]3C(=O)N[C@@H](CCCCN)C(=O)NCC(N)=O)NC(=O)[C@H](CC(N)=O)NC(=O)[C@H](C(C)C)NC(=O)[C@H](Cc3ccccc3)NC2=O)cc1 ([dY](Et)FVNCPKG-NH2; linker N-5 via X1) [listing 1 of 2 here] |  |  |  | Kb [11]: 6.92 nM; Kb [12]: 26.9 nM; Kb [13]: 19.1 nM; Kb [14]: 10.5 nM; Kb [15]: 13.5 nM |
| CCOc1ccc(C[C@H]2NC(=O)CC3(CCCCC3)SSC[C@@H](C(=O)N3CCC[C@H]3C(=O)N[C@@H](CCCCN)C(=O)NCC(N)=O)NC(=O)[C@H](CC(N)=O)NC(=O)[C@H](C(C)C)NC(=O)[C@H](Cc3ccccc3)NC2=O)cc1 ([dY](Et)FVNCPKG-NH2; linker N-5 via X1) [listing 2 of 2 here] | 0.48 | 1.9 | 1.5 |  |
| CCOc1ccc(C[C@H]2NC(=O)CC3(CCCCC3)SSC[C@@H](C(=O)N3CCC[C@H]3C(=O)N[C@@H](CCCN=C(N)N)C(=O)NCC(N)=O)NC(=O)[C@H](CC(N)=O)NC(=O)[C@H](C(C)C)NC(=O)[C@H](Cc3ccccc3)NC2=O)cc1 ([dY](Et)FVNCPRG-NH2; linker N-5 via X1) | 0.45 | 2.6 | 1.1 |  |
| CC[C@H](C)[C@@H]1NC(=O)C(Cc2ccc(OC)cc2)NC(=O)CC2(CCCCC2)SSC[C@@H](C(=O)N2CCC[C@H]2C(=O)N[C@@H](CCCN=C(N)N)C(=O)NCC(N)=O)NC(=O)[C@H](CC(N)=O)NC(=O)[C@H](CCC(N)=O)NC1=O (stereo in doubt) | 0.64 | 1.1 |  | Activity [16]: ~0.03 mg |
| CC[C@H](C)[C@@H]1NC(=O)C(Cc2ccc(OC)cc2)NC(=O)CC(C)(C)SSC[C@@H](C(=O)N2CCC[C@H]2C(=O)N[C@@H](CCCN=C(N)N)C(=O)NCC(N)=O)NC(=O)[C@H](CC(N)=O)NC(=O)[C@H](C(C)C)NC1=O (stereo in doubt) | 0.23 | 1.9 |  | Activity [7]: 1.6 mg |
| CC[C@H](C)[C@@H]1NC(=O)C(Cc2ccc(OC)cc2)NC(=O)CC(C)(C)SSC[C@@H](C(=O)N2CCC[C@H]2C(=O)N[C@@H](CCCN=C(N)N)C(=O)NCC(N)=O)NC(=O)[C@H](CC(N)=O)NC(=O)[C@H](CCC(N)=O)NC1=O (stereo in doubt) | 0.25 | 2.2 |  | Activity [7]: ~1.6 mg |
| CC[C@H](C)[C@@H]1NC(=O)C(Cc2ccc(OC)cc2)NC(=O)CC2(CCCCC2)SSC[C@@H](C(=O)N2CCC[C@H]2C(=O)N[C@@H](CCCCN)C(=O)NCC(N)=O)NC(=O)[C@H](CC(N)=O)NC(=O)[C@H](CCC(N)=O)NC1=O (stereo in doubt) | 1.5 | 4.6 |  | Activity [7]: ~0.003 mg |
